The values below come from PMC4028150 (Chembiochem : a European journal of chemical biology, 2013).

For orientation: Kd means the concentration at which binding is half-saturated. Read a low Kd as a tighter complex.

The test system of assay [1] is SCF^Skp2 (p27 ubiquitination). The assay is described as follows: In vitro p27 ubiquitination assay. To be noted: E1, hCdc34 (E2), Cks1, p27 phosphorylated by cyclin E-Cdk2, SCF^Skp2; 2 hrs, 30°C; Figure S3. Type of assay: biochemical.
In assay [2] the target is SCF^Fbx4 (Fbx4-dependent TRF1 ubiquitination) (UniProt P54274). In words: In vitro TRF1 ubiquitination assay. To be noted: versus wild-type peptide (IC50 = 205.9 µM). Type of assay: biochemical. The essentials: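 TRF1ΔMyb (E. coli; Ni-NTA, tag cleaved, gel filtration, Mono-Q/Mono-S) was prelabelled with GST-cyclin B/Cdk1 in 50 mM Tris pH 8.0, 10 mM MgCl2, 10 mM ATP and 2 µCi [γ-33P]ATP for 1 hr, then kinase-depleted on glutathione resin. It was incubated with E1, UbcH5a, SCFFbx4, ubiquitin, methylated ubiquitin, energy-regenerating system and increasing peptide at 30°C for 2.5 hrs. SDS-PAGE and phosphorimaging followed. IC50 came from loss of polyubiquitination.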

For assay [3], the target named is T1, TRF1_(TRFH) (residues 58-268) (UniProt P54274 58-268).
T1 sequence (looked up): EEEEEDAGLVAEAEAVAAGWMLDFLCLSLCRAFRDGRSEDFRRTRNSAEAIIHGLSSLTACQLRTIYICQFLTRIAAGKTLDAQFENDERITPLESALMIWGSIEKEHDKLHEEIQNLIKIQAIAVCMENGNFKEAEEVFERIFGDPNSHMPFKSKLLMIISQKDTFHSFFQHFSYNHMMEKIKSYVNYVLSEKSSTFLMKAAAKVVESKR
The assay is described as follows: fluorescence polarisation. In general terms: Polarisation of emitted light reports the rotation of a fluorescent probe.

Where a SMILES comes first, the peptide text is derived from it. Where no end group is shown, it is not given here.

Take `CC[C@H](C)[C@H](NC(=O)[C@@H]1CCCN1C(=O)[C@@H](N)CCSC)C(=O)N[C@@H](Cc1ccccc1)C(=O)N[C@@H](Cc1c[nH]c2ccccc12)C(=O)N[C@@H](CCCCN)C(=O)N[C@@H](Cc1ccccc1)C(=O)N[C@@H](Cc1c[nH]cn1)C(=O)N[C@@H](CCCNC(=N)N)C(=O)N[C@@H](CCSC)C(=O)N[C@@H](CO)C(=O)N[C@@H](CCCCN)C(=O)N[C@@H](CCSC)C(=O)NCC(=O)N[C@H](C(=O)NCC(N)=O)[C@@H](C)O` [Design 1] (H-MPIFWKFHRMSKMGTG-NH2): the “effect on the ubiquitination of p27” value in assay [1] was “no effect”. Moreover, in assay [2], the “decrease of IC50 compared to wild-type peptide” value was “more than 6 fold”.

B1: Wild-Type peptide (Fbx4 residues 339-348) (peptide)
peptide: MPCFYLAHEL-NH2
modifications: also: 7-hydroxycoumarin-3-carboxylic acid label, position not given here
As to B1, in assay [3], the dissociation constant Kd was determined as 41.8 µM.

B2: Control 1 (peptide)
peptide: SMTWRGKPAHMIFGKM-NH2
modifications: also: 7-hydroxycoumarin-3-carboxylic acid label, position not given here
Regarding B2, the Kd in assay [3] is above 250 µM.

B3: Design 1 (designed binder)
peptide: MPIFWKFHRMSKMGTG-NH2
modifications: also: 7-hydroxycoumarin-3-carboxylic acid label, position not given here
In assay [3], B3 showed a dissociation constant Kd of 23.3 µM.

B4: Design 2 (designed binder)
peptide: MPIAWKFHRMSKMGTG-NH2
modifications: also: 7-hydroxycoumarin-3-carboxylic acid label, position not given here
For B4, the affinity in assay [3], expressed as Kd, was 47.8 µM.

B5: Design 3 (designed binder)
peptide: MPIFWKAHRMSKMGTG-NH2
modifications: also: 7-hydroxycoumarin-3-carboxylic acid label, position not given here
For the molecule B5, the dissociation constant (Kd) in assay [3] was determined as 17.3 µM.

B6: Control 2 (peptide)
peptide: KKMDVCGGLSD-NH2
modifications: also: 7-hydroxycoumarin-3-carboxylic acid label, position not given here
As for B6, the dissociation constant (Kd) in assay [3] is above 10000 µM.
